The source made the active and inactive calls. The rule behind the calls is not given here.

The results in this text go back to ChEMBL document CHEMBL5335820, “Novel quinolinepiperazinyl-aryltetrazoles targeting the blood stage of Plasmodium falciparum” (RSC Med Chem, 2024).

Data set [1] deals with Plasmodium falciparum. In words: Antimalarial activity against chloroquine resistant early schizont Plasmodium falciparum INDO infected in human erythrocytes assessed as inhibition of parasite growth incubated for 12 hrs. It counts as functional, organism-based. As to conditions: Erythrocyte. The gist of the method:
(§1)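 PfINDO cultures were staged at 0–6 h (rings), 18–22 h (trophozoites), 30–34 h (early schizonts) and 40–44 h (late schizonts) post-invasion. Each was exposed to varying concentrations for 12 h, washed free of compound by centrifugation, and grown 48 h in drug-free medium. IC50 came from growth curves, with untreated culture as 100% and chloroquine-treated culture as 0% growth.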

Data set [2] concerns Plasmodium falciparum. The data set can be described thus: Antiplasmodial activity against chloroquine sensitive Plasmodium falciparum 3D7 infected in human erythrocytes assessed as inhibition of parasite growth incubated for 72 hrs by SYBR green I staining based fluorescence plate reader analysis. Type of data set: functional, organism-based. As to conditions: 3D7, Erythrocyte. The method in brief:
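Pf3D7 or PfINDO was cultured in O+ human erythrocytes at 37 °C under 5% O2/5% CO2/90% N2 and ring-synchronised with 5% sorbitol. Cultures were exposed to 0–100 μM in triplicate for 72 h, with final DMSO 0.4%. After SYBR Green I lysis buffer (1 h, dark, 37 °C), fluorescence was read at 485/530 nm. Chloroquine-well counts were subtracted as background, and IC50 was obtained by non-linear regression.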

A short description of data set [3]: Toxicity in mouse assessed as lacrimation at 100 mg/kg, po measured after 45 mins. Type of data set: organism-based. As to conditions: in vivo, 0.75 h. The gist of the method:
(§2)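 Acute oral toxicity per OECD 423. Mice were fasted 4 h, given a single 100 mg/kg oral dose, and observed for 45 min for signs of acute toxicity, compared with untreated controls.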

Data set [4] is described as follows: Selectivity index, ratio of CC50 for human Huh-7 cells to IC50 for antiplasmodial activity against chloroquine resistant Plasmodium falciparum INDO infected in human erythrocytes. Type of data set: toxicity, cell-based. As to conditions: read-out: Ratio CC50/IC50. The method in brief: (§3)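 Selectivity index = CC50 / PfINDO IC50. CC50 came from MTT assays: 10^4 HEK293 or HUH7 cells per well, seeded overnight and exposed to 0–100 μM for 24 h, then MTT for 4 h at 37 °C with formazan dissolved in DMSO and read at A570. Controls were 0.8% DMSO (full growth) and 10% DMSO (zero growth).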

The subject of data set [5] is Plasmodium falciparum. The data set can be described thus: Additive antiplasmodial activity against multidrug-resistant Plasmodium falciparum Cam3.1R539T infected in human erythrocytes at 8 times IC50 concentration incubated for 72 hrs in presence of artemisinin by SYBR green I staining based fluorescence assay. Type of data set: functional, organism-based. As to conditions: Erythrocyte. The method in brief: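 P. falciparum Cam3.1R539T in O+ human erythrocytes, 1% parasitemia, 2% haematocrit. 8× IC50 stocks of test compound and standard drug were mixed at molar ratios 4:1, 3:2, 2:3 and 1:4, then serially diluted two-fold. Plates were incubated 72 h at 37 °C and read by SYBR Green I lysis. Controls were 0.4% DMSO (100% growth) and 4 μM chloroquine (0% growth). ΣFIC = FICA + FICB; <1 synergistic, 1.0–2.0 additive, >2.0 antagonistic.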

The nature of data set [6]: Cytotoxicity against human Huh-7 cells assessed as reduction in cell viability incubated for 24 hrs by MTT assay. It counts as toxicity, cell-based. On the technique in general: Tetrazolium assays rely on reduction of a dye to a coloured formazan, in cell work by metabolically active cells.
Data set [7] is described as follows: Binding affinity to Plasmodium falciparum GAP50 assessed as dissociation constant by SPR analysis. The gist of the method:
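GAP50 at 50 μg ml−1 in 10 mM acetate pH 4.5 was amine-coupled (EDC/NHS) onto a CM5 chip. Analytes at several concentrations in 5% DMSO/1× PBS; association 60 s, dissociation 120 s, flow 30 μl min−1. Regeneration with 10 mM glycine pH 3.0 for 30 s. Sensorgrams fitted to a 1:1 Langmuir model giving ka, kd and KD.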
On the technique in general: In SPR one partner is held on a chip, and binding of the other changes the refractive index at the surface.

A short description of data set [8]: Toxicity in mouse assessed as diarrhea at 100 mg/kg, po measured after 45 mins. Type of data set: organism-based. As to conditions: in vivo, 0.75 h. The method in brief: as §2
Data set [9] in a line: Toxicity in mouse assessed as changes in skin at 100 mg/kg, po measured after 45 mins. To be noted: in vivo, 0.75 h. It counts as organism-based. The method in brief:
as §2

Data set [10] can be described thus: Toxicity in mouse assessed as change in body weight at 100 mg/kg, po measured after 45 mins. It counts as organism-based. As to conditions: in vivo, 0.75 h. The gist of the method:
as §2

Data set [11] is described as follows: Toxicity in mouse assessed as effect on urination at 100 mg/kg, po measured after 45 mins. It counts as organism-based. To be noted: in vivo, 0.75 h. The method in brief: as §2
Data set [12] in a line: Toxicity in mouse assessed as sedation at 100 mg/kg, po measured after 45 mins. It counts as organism-based. As to conditions: in vivo, 0.75 h. The method in brief: as §2
For data set [13], the system named is Plasmodium berghei. The data set can be described thus: Antimalarial activity against Plasmodium berghei ANKA infected in mouse model of malaria assessed as reduction in parasite infection by measuring median survival at 100 mg/kg, po. Type of data set: functional.
Data set [14] is described as follows: Toxicity in mouse assessed as effect on water intake at 100 mg/kg, po measured after 45 mins. Type of data set: organism-based. To be noted: in vivo, 0.75 h. The method in brief:
as §2

Data set [15] is described as follows: Selectivity index, ratio of CC50 for human HEK293 cells to IC50 of chloroquine resistant Plasmodium falciparum INDO infected in human erythrocytes. To be noted: read-out: Ratio CC50/IC50. Type of data set: toxicity, cell-based. The gist of the method: as §3
Data set [16] is described as follows: Toxicity in mouse assessed as change in temperature at 100 mg/kg, po measured after 45 mins. Type of data set: organism-based. To be noted: in vivo, 0.75 h. The gist of the method: as §2
In data set [17] the test system is Plasmodium falciparum. In words: Antiplasmodial activity against artemisinin-resistant early ring stage Plasmodium falciparum Cam3.1R539T infected in human erythrocytes assessed as reduction in parasite growth at 10 times IC50 concentration preincubated for 6 hrs followed by media replacement without compound for 66 hrs and measured after 72 hrs by Giemsa-staining based analysis. It counts as functional, organism-based. As to conditions: Erythrocyte. The method in brief: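 Ring-stage survival assay. PfCam3.1R539T or PfINDO rings (0–3 h post-invasion), 1% parasitemia, 2% haematocrit, were exposed to 10× IC50 for 6 h. Compound was removed by three PBS washes, then cultures were grown 66 h in fresh medium. At 72 h, stage progression was assessed on Giemsa smears and revival by SYBR Green I lysis. Triplicate biological samples.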

Data set [18] in a line: Toxicity in mouse assessed as effect on eye colour at 100 mg/kg, po measured after 45 mins. Type of data set: organism-based. To be noted: in vivo, 0.75 h. The gist of the method: as §2
Data set [19] is described as follows: Toxicity in mouse assessed as drowsiness at 100 mg/kg, po measured after 45 mins. Type of data set: organism-based. As to conditions: in vivo, 0.75 h. The method in brief:
as §2

Data set [20] is described as follows: Toxicity in mouse assessed as effect on rate of respiration at 100 mg/kg, po measured after 45 mins. It counts as organism-based. To be noted: in vivo, 0.75 h. The method in brief:
as §2

The test system of data set [21] is Plasmodium falciparum. In words: Antimalarial activity against chloroquine resistant late schizont Plasmodium falciparum INDO infected in human erythrocytes assessed as inhibition of parasite growth incubated for 12 hrs. Type of data set: functional, organism-based. To be noted: Erythrocyte. The method in brief: as §1
Data set [22] in a line: Toxicity in mouse assessed as death at 100 mg/kg, po measured after 45 mins. It counts as organism-based. To be noted: in vivo, 0.75 h. The method in brief: as §2
A short description of data set [23]: Toxicity in mouse assessed as appetite loss at 100 mg/kg, po measured after 45 mins. It counts as organism-based. To be noted: in vivo, 0.75 h. The method in brief: as §2
Data set [24] has as its system Plasmodium falciparum. The data set can be described thus: Antiplasmodial activity against chloroquine resistant Plasmodium falciparum INDO trophozoites infected in human erythrocytes assessed as increase in reactive oxygen species level at 2 times IC50 concentration incubated for 8 hrs by H2DCFDA staining based fluorescence analysis. It counts as functional, organism-based. As to conditions: Erythrocyte. The method in brief: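 PfINDO trophozoites (24–28 h post-invasion), 2% parasitemia, 2% haematocrit, were loaded with CM-H2DCFDA (5 μM, 30 min) and washed with PBS. They were then treated at 2× IC50 for 8 h, and DCF fluorescence was read at 530 nm. Controls were 100 μM H2O2 (positive) and 0.4% DMSO (negative). Triplicate biological samples.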

As for `Clc1ccc2c(N3CCN(CCCn4nnc(-c5ccc(Br)cc5)n4)CC3)ccnc2c1`, the IC50 (as a rule, the concentration that gives 50% inhibition) in data set [1] worked out at 2.81 µM; in data set [2] it was 1.85 µM; in data set [21], 1.5 µM. The Activity entry in [3], in [8], in data set [9], in data set [10], in data set [11] and in data set [12] was “Non-Toxic” each time. Also, the Activity entry in data set [14], in [16], in data set [18], in data set [19], in data set [20] and in [22] was “Non-Toxic” in each case. Besides, the Activity entry in [23] is on record as “Non-Toxic”. In addition, the selectivity ratio in data set [4] stood at 128; in [15], 178. Besides, the outcome in data set [5] and in data set [24] was Active. Moreover, the CC50 (commonly the concentration at which the toxic effect on the cells reaches its halfway point) at 24 h in data set [6] came to 288 µM. Also, the Kd in data set [7] was found to be 0.191 s⁻¹. Moreover, the Survival in data set [13] stood at 28 days. Moreover, in data set [17], the result was inactive.

Consider `O=C(Cn1nnc(-c2cccc([N+](=O)[O-])c2)n1)N1CCN(c2ccnc3cc(Cl)ccc23)CC1`, for which the IC50 in data set [1] is 2.15 µM; in [2], 2.23 µM; in [21], 7.1 µM. Besides, the Activity entry in data set [3], in [8], in [9], in [10], in [11] and in [12] was “Non-Toxic” each time. Moreover, the Activity entry in data set [14], in data set [16], in [18], in data set [19], in [20] and in [22] was “Non-Toxic” in each case. Moreover, the Activity entry in [23] is “Non-Toxic”. The selectivity ratio in [4] and in [15] was 223 each time. The result in [5], in data set [17] and in data set [24] was Active. In addition, the CC50 at 24 h in data set [6] came to 400 µM. The Kd in data set [7] turned out to be 0.006 s⁻¹. In [13], the Survival was 22 days.
